# Only some compounds are listed: those with a hit (about 2.7% of all), similar ones and a draw of the others.
# OX1R antag-1 = OX1R (HCRTR1) antagonists, primary screen, fluorescence, CHO/OX1R cells, Fluo-8 calcium, orexin A | Orexin/Hypocretin receptor type 1 (Homo sapiens), O43613 | Fluo-8 calcium fluorescence | inhibition, % at 5 µM | hit rate 0.43% among 330,000 | AID 434989, 2010;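 active = inhibition above its plate's threshold, mean inhibition of all tested compounds on the plate plus 3 SD, cut at about 37% in these data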;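 note: 0% = orexin A challenge wells and 100% = SB-334867-A antagonist wells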
# Target sequence (O43613 whole entry, looked up): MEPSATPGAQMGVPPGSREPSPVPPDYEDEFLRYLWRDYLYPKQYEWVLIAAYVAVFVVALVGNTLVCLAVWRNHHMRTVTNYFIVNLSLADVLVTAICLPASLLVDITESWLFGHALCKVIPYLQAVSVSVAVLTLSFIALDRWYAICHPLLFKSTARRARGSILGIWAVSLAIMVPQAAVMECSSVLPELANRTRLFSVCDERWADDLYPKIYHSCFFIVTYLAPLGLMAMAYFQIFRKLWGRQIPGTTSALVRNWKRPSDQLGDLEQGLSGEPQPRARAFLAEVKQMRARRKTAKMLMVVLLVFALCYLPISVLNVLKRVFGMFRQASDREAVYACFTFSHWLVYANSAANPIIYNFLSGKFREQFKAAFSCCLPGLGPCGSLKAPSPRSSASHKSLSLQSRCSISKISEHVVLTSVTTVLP
# OXTR agonist = human OXTR agonists, primary screen, fluorescence, CHO-OTR cells, Fluo-8 calcium; Oxytocin receptor (Homo sapiens), P30559; Fluo-8 calcium fluorescence; normalized: DMSO 0%, oxytocin 100%; activation, % at 3 µM; hit rate 0.32% among 320,000; AID 2435, 2010;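 active = activation above the mean of all tested compounds plus 3 SD, cutoff set per screening run, cut at about 20% in these data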;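 note: peak over basal fluorescence ratio from a 100 s FLIPR kinetic read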
# OXTR potentiator = human OXTR potentiators, primary screen, fluorescence, CHO-OTR cells, Fluo-8 calcium. Oxytocin receptor (Homo sapiens), P30559. Fluo-8 calcium fluorescence, potentiator mode; 0% = oxytocin EC15, 100% = EC100. activation, % at 3 µM. hit rate 0.061% among 320,000. AID 2445, 2010;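 active = activation above that plate's cutoff, the mean activation of tested compounds plus 3 SD, cut at about 6.6% in these data, passing the limit was not always enough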;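 note: 100% uses oxytocin at 75 nM as the full agonist control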
#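 System: human OTR in CHO cells / Also added: sub-maximal oxytocin, roughly EC15 / Control set: EC15 oxytocin low, 75 nM oxytocin high / Schedule: 6 min compound pre-incubation at room temperature, 100 s kinetic read / Compound: single-point 3.0 µM / Replication: singlicate / Technique: Fluo-8 calcium dye fluorescence / Read-out basis: % activation of max/min ratio relative to oxytocin controls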
# V1R ag counter = agonists of human V1a receptor, primary screen, counter-screen for OXTR agonist project, fluorescence, CHO-V1R cells; Vasopressin V1a receptor (Homo sapiens), P37288; Fluo-8 calcium fluorescence, agonist mode; 0% DMSO, 100% 3 nM vasopressin; activation, % at 3 µM; hit rate 0.25% among 320,000; AID 2797, 2010;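 active = activation above the mean activation of all tested compounds plus 3 SD, per screening run, cut at about 20% in these data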;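 note: signal is peak over basal fluorescence ratio across a 100 second FLIPR read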
# OX1R antag-2 = antagonists of human orexin 1 receptor (OX1R) | Orexin/Hypocretin receptor type 1 (Homo sapiens), O43613 | hit rate 1.8% among 330,000 | inhibition, % at 6.6 µM | AID 485270, 2010 | OX1R-expressing cells, FRET antagonist read-out; in the data active = inhibition mostly above about 38%, no sharp cut-off; inactive = mostly below about 40%;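 note: 0% = agonist challenge alone and 100% = reference antagonist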
# CHO parental Ca = ATP-evoked calcium signal inhibitors, parental CHO, primary screen, counter-screen for OX1R antagonist project, cell-based, fluorescence, Fluo-8 calcium dye. inhibition, % at 5.6 µM. parental CHO-K1, ATP-induced calcium, Fluo-8 fluorescence. hit rate 0.63% among 330,000;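 active = inhibition above that plate's mean sample inhibition plus 3 SD, cut at about 26% in these data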;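 note: 0% = ATP-challenged DMSO wells and 100% = DMSO wells without ATP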
#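 Material: parental CHO cells / Compound: single nominal dose of 5.6 µM per compound / Signal: Fluo-8 fluorescence / Replicates: singlicate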
# Starred values were filed as active, the others as inactive.
SMILES,OX1R antag-1,OXTR agonist,OXTR potentiator,V1R ag counter,OX1R antag-2,CHO parental Ca
COc1cccc(NC2=Nc3cccc4cccc2c34)c1,-19.6,-1.7,-3.0,-0.1,72.3*,-29.4
O=C(COc1ccc(Cl)cc1Cl)N1CCNC1=O,-12.3,-0.1,-6.0,0.3,-1.0,-4.2
CCOc1ccc(OCCNC(=O)c2oc3ccccc3c2COC)cc1,-5.7,-2.8,-3.4,-1.0,10.2,-13.7
CCOC(=O)Cn1c(=N)n(CCOc2ccc3ccccc3c2)c2ccccc21,-8.4,13.5,-8.9,6.0,5.8,-4.0
CN(C(=O)Nc1ccc(Cl)c(Cl)c1)c1ccccc1C(=O)O,18.1,2.2,-8.1,4.1,9.8,35.4*
COc1cc(NC(=O)C2CCN(S(=O)(=O)c3cccs3)CC2)cc(OC)c1,17.3,-0.7,-0.2,1.0,51.2*,-1.7
O=C(COC(=O)C1=NN(c2ccccc2)C(=O)CC1)Nc1ccc([N+](=O)[O-])cc1C(F)(F)F,-4.6,2.1,1.8,0.9,19.4,-8.2
COc1ccc(Nc2ncccc2C(=O)Nc2ccccc2)cc1,-19.4,5.9,-15.1,0.8,5.3,50.4*
CC(C)n1c(NCCc2ccccc2)nc2c1c(=O)n(C)c(=O)n2C,6.9,9.7,-10.3,7.7,26.7,38.9*
N#Cc1ccc(OS(=O)(=O)c2ccc(-c3ccon3)s2)cc1,4.9,5.9,-14.7,7.3,16.5,34.1*
CCn1cc(C(=O)NC2CCCc3c2cnn3-c2cccc(C)c2C)cn1 (centres undefined),15.7,10.6,-14.8,11.4,53.8,53.5*
COc1ccc(C(=O)NC2CCCc3c2cnn3-c2cccc(C)c2C)o1 (centres undefined),12.2,6.0,-7.0,9.5,68.1*,0.2
CCS(=O)(=O)n1nc(-c2ccccc2)cc1N,-9.8,-0.8,-2.8,0.5,27.2,6.0
COC1c2ccccc2C(=O)N1CCc1ccc(Cl)cc1 (centres undefined),-19.5,-1.4,-4.2,-1.1,0.5,-4.2
COc1ccc(-n2sc3ccc(F)cc3c2=O)cc1,41.8,11.8,-4.7,10.4,7.4,64.6*
O=c1[nH]nc(-c2ccc(NCCO)c([N+](=O)[O-])c2)c2ccccc12,-6.7,-0.2,-8.5,0.7,41.0*,10.4
CCc1ccc[n+](-c2nc3ccccc3nc2C(=C=[N-])C#N)c1,-1.5,5.0,-20.0,2.4,35.1,12.3
N#C/C(=N\Nc1cccc(C(F)(F)F)c1)C(=O)c1ccsc1,35.9,12.0,-12.1,13.1,54.8*,1.3
Cc1ccc(S(=O)(=O)N(C)C)cc1NC(=O)c1ccccc1SCC(=O)N1CCCC1,-15.6,0.5,-4.0,3.4,10.5,-26.6
C[C@H](CO)N1C[C@H](C)[C@@H](CN(C)C(=O)Nc2ccc(C(F)(F)F)cc2)Oc2c(NC(=O)Nc3ccc(C(F)(F)F)cc3)cccc2C1=O,23.7,3.2,-0.5,4.7,9.3,41.5*
COc1ccc2ccccc2c1/C=N/NC(=O)c1cccc(C)c1,-13.8,-2.0,-4.5,-0.4,22.4,-6.1
COc1cc(/C=N/NC(=O)CCn2c3ccccc3c3ccccc32)cc(OC)c1OC,-6.3,1.9,-14.0,0.5,15.6,-5.7
CCN(CC(=O)NC(C)(C)C)C(=O)c1ccc2c(c1)S(=O)(=O)c1ccccc1C2=O,-29.0,0.1,6.9,0.4,56.3*,-23.7
COc1ccc2nc(NC(=O)CSc3n[nH]c(N)n3)sc2c1,0.0,-0.1,-10.0,1.6,12.8,16.2
O=C(O)CCCCCNS(=O)(=O)c1cccc2nsnc12,-16.5,-0.6,-8.9,-0.2,51.9,-5.2
SMILES,OX1R antag-1,OXTR agonist,OXTR potentiator,V1R ag counter,OX1R antag-2,CHO parental Ca
O=C(CCCSc1ccccc1)Nc1ccc(Cl)c(S(=O)(=O)N2CCOCC2)c1,35.2,8.3,-12.4,8.3,32.0*,9.8
COc1cccc(N2CC(NS(=O)(=O)c3ccc4ccccc4c3)CC2=O)c1 (centres undefined),-28.6,2.7,-15.2,3.7,9.3,-12.8
C=CCN(CC=C)S(=O)(=O)c1ccc2nc(NC(=O)C(C)C)sc2c1,-2.0,29.4*,-20.2,22.1*,31.3,-19.8
C=CCNc1nc(-c2cccc(OC)c2O)nc2ccccc12,-7.6,-0.6,-0.6,0.2,47.3*,5.0
Cc1cc(C(=O)CN2C(=O)NC3(CCCc4sccc43)C2=O)c(C)n1-c1ccc(Cl)cc1 (centres undefined),4.3,-2.4,-15.7,1.5,49.6*,-9.7
Cc1ccc(C)c(NC(=O)CN(C)C(=O)c2ccc(S(=O)(=O)N(C)c3ccccc3)cc2)c1,-4.2,3.2,-8.0,2.9,30.3*,-15.2
COc1cc(C(=O)Nc2cccc(-c3nc4cc(C)ccc4o3)c2)cc(OC)c1OC,-15.8,0.8,3.6,1.9,42.3,-16.2
COc1ccc(CCn2c(-c3cc([N+](=O)[O-])cc([N+](=O)[O-])c3)nc3nc4ccccc4nc32)cc1OC,-11.1,1.4,12.2*,-0.7,5.2,-2.3
CCOc1ccc(S(=O)(=O)NNS(=O)(=O)c2ccc(C)cc2C)cc1,-13.6,0.7,-7.7,1.0,12.5,-8.3
O=C(Nc1ccncc1)Nc1cccc(C(F)(F)F)c1,3.9,10.5,-8.3,12.4,5.2,11.7
CC(C)OC(=O)CSc1nnc(-c2ccc(Cl)cc2Cl)o1,-21.4,-2.4,-8.9,-0.3,16.2,-13.5
O=C(COC(=O)c1ccccn1)c1ccc([N+](=O)[O-])cc1,-4.0,0.2,-7.4,-0.8,44.4,-0.6
COc1ccc(N2CCN(C(CNS(C)(=O)=O)c3ccco3)CC2)cc1 (centres undefined),2.2,-0.6,-5.8,-0.3,10.1,-3.1
O=c1[nH]c(/C=C\c2cccs2)nc(O)c1[N+](=O)[O-],-0.8,0.6,6.8,1.9,64.8*,-7.4
COc1ccc([C@@H]2CC=C(C(=O)O)[C@H](c3ccc(F)cc3)N2S(=O)(=O)c2ccc(C)cc2)cc1OC,-10.4,-0.9,-14.9,-0.5,22.9,-9.7
COc1ccc(Nc2ncnc3ccc([N+](=O)[O-])cc23)c(OC)c1,-8.0,-2.0,-6.8,-0.2,66.5*,-4.9
CC(c1ccco1)N(C(=O)c1ccccc1NS(=O)(=O)c1cccc([N+](=O)[O-])c1)c1ccccn1 (centres undefined),-31.2,7.9,-10.3,8.1,63.5*,-0.1
CCC(C)NC(=O)CN(C1CCCCC1)S(=O)(=O)c1ccc(F)cc1 (centres undefined),-30.3,-0.6,-6.4,-0.8,14.5,-10.4

# High-throughput results: PubChem, The Scripps Research Institute Molecular Screening Center
